This is one part of a sample in which hits are shown more often than they occur.
Calb biofilm kill: clotrimazole potentiators killing C. albicans biofilm, primary screen, 4-compound mixtures; C. albicans biofilm persisters + clotrimazole, fluorescence viability; primary screen in compound mixtures of four per well; 120,000 compounds, 0.02% hits; inhibition, % at 7.6 µM;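 active = inhibition above 30.3% in the primary screen of four-compound pools, then above 30% when the compound was retested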;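 also: compounds exposed to preformed 24 h biofilms for 48 h; 0% = untreated biofilm control and 100% = clotrimazole plus chlorhexidine kill blank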
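Test system: C. albicans CAF4-2 wild-type biofilms; buffer or medium: RPMI/MOPS medium, pH 7.0; schedule: 24 h biofilm formation, then 48 h compound exposure, 37 °C; detection: Alamar Blue fluorescence; measure: percent inhibition of biofilm viability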
ROMK primary: ROMK potassium channel modulators, primary screen, cell-based, thallium flux, MLSMR library. ATP-sensitive inward rectifier potassium channel 1 (Homo sapiens), P48048. Tet-inducible ROMK, thallium flux fluorescence; actives lie on both sides. B-score at 10 µM. 130,000 compounds, 2% hits. AID 1918, 2009;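 active = signal ratio slope over the read window, or its plate-corrected B-score, at least 3 SD from the plate mean, either direction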;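 also: B-score of the F/F0 ratio slope over 7 to 12 s after thallium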
Target sequence (P48048 whole entry, looked up): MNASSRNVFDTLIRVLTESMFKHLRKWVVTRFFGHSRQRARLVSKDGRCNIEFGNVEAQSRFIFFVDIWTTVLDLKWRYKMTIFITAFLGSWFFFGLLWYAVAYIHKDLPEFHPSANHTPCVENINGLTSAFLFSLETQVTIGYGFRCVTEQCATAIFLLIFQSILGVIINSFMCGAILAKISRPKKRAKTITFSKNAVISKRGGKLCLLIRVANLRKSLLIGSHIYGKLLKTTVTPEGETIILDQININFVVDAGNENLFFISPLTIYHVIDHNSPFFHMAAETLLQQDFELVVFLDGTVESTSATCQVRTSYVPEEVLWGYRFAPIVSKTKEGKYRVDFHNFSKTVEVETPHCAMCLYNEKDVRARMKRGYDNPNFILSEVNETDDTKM
zfTRPN1 agonist: zebrafish TRPN1 channel agonists, primary screen, cell-based, HEK293, calcium fluorescence; transient receptor potential cation channel N1 (TRPN1/NompC), Danio rerio; HEK293 zebrafish TRPN1-YFP, Fluo-8 calcium fluorescence; 100% = response to 87 µM carbachol; activation, % at 3 µM; 220,000 compounds, 0.18% hits;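 active = activation above its plate's cutoff, the mean activation of test wells on that plate plus 3 SD, cut at about 19% in these data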;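 also: 0% = DMSO alone and 100% = 87 µM carbachol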
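System: zebrafish TRPN1-YFP in HEK293 cells / Dosing: 3 µM single point / Timing: dye loading 1 h at 37 °C, then 30 min room temperature / Signal: Fluo-8 calcium fluorescence, excitation 470-495 nm, emission 515-575 nm / Read-out basis: percent activation from peak over basal fluorescence ratio, control-normalized / Control set: high carbachol 87 µM, low DMSO alone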
ABCG2 inh: ABCG2 efflux pump inhibitors, primary screen, multiplex with ABCB1, IgMXP3 cells, flow cytometry; 190,000 compounds, 0.1% hits; AID 1325, 2008; inhibition, % at 6.6 µM; Broad substrate specificity ATP-binding cassette transporter ABCG2 (Homo sapiens), Q9UNQ0; JC-1 efflux;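 active = inhibition above 80%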;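 also: 0% = DMSO and 100% = nicardipine control wells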
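Test system: IgMXP3 (ABCG2) plus far-red-tagged CCRF-Adr (ABCB1) cells / Amount: 3 million cells/mL in well / Reagent: JC-1 transporter substrate / Timing: 10 min compound exposure, 25 °C / Signal: flow cytometry, 530 nm JC-1 signal / Read-out: percent efflux inhibition, scaled nicardipine 100% to DMSO 0% / Benchmarks: nicardipine as high control, DMSO as low control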
ABCB1 block: ABCB1 efflux pump inhibitors, primary screen, cell-based, multiplex, flow cytometry, ABCG2 counter-screen; CCRF-Adr cells, JC-1 efflux; inhibition, % at 6.6 µM; 190,000 compounds, 0.067% hits; AID 1326, 2008; in the data active = inhibition above about 40%;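 also: 0% = vehicle and 100% = reference inhibitor; higher value means more JC-1 retained so stronger ABCB1 efflux block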
TRPML3 agonist: human TRPML3 channel agonists, primary screen, cell-based, HEK293 TRPML3-YFP, Fluo-8 calcium fluorescence, 3 µM; Mucolipin-3 (Homo sapiens), Q8TDD5; 100% = the carbachol control signal; activation, % at 3 µM; 220,000 compounds, 0.29% hits;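 active = activation above its plate's cutoff, the mean activation of the plate's test wells plus 3 SD, cut at about 12% in these data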;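 also: 0% = DMSO only wells and 100% = carbachol wells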
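Test system: TRPML3-YFP stable HEK293 cells. Doses: single point at 3 µM. Incubation: dye loading 1 h 37 °C then 30 min ambient, 125 s read. Signal: Fluo-8 calcium dye fluorescence, ex 470-495, em 515-575 nm. Measure: percent activation from peak-to-basal fluorescence ratio, scaled between DMSO and carbachol.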
ROMK hit retest: ROMK channel modulator hit retest, confirmation, cell-based, thallium flux, duplicate, resupplied hits; shares compounds with ROMK primary; normalized thallium flux (F/F0 slope) at 10 µM; 3,000 compounds, 54% hits; fluorescence ratio; stronger effect = lower value;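 active = Flux at 10 µM at least 3 SD below or above vehicle control mean in one or both replicates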
* marks the source's active call; other numbers are inactive results; ? = inconclusive; · = not tested or not shown.

SMILES	Calb biofilm kill	ROMK primary	zfTRPN1 agonist	ABCG2 inh	ABCB1 block	TRPML3 agonist	ROMK hit retest
COc1ccc(Cl)cc1NC(=O)CN(C)CC(=O)Nc1ccccc1N1CCOCC1	13.6	5.09*	-0.4	9.5	5.6	0.3	?
Cc1c(C(=O)Nc2ccncc2)oc2ccccc12	·	·	2.9	4.8	0.6	0.8	0.0741
COc1ccc(-c2n(CC(=O)OC3CC(C)CCC3C(C)C)c3ccccc3[n+]2C)cc1 (centres undefined)	10.4	-1.8*	-0.7	0.4	0.3	0.2	0.0379*
CCOc1cccc(C2C(C(=O)c3ccc(C)o3)=C(O)C(=O)N2Cc2ccncc2)c1 (centres undefined)	·	·	0.1	1.5	0.3	0.7	·
Fc1ccc2[nH]c3c(c2c1)CN(C(=S)NCc1ccccc1)CC3	0.1	·	1.5	·	·	0.7	·
ClCc1nnc(-c2cc3c(s2)CCCC3)o1	24.0	-1.99	-0.1	10.1	0.0	0.0	·
CC1CC(C)CN(CCCNC(=O)c2csc3c2CCCC3)C1 (centres undefined)	·	-2.96*	-1.2	1.9	0.9	0.0	0.0635*
CCOC(=O)c1ccc(NC(=O)COc2ccc(-n3cnnn3)cc2)cc1	·	1.44	0.8	1.4	-0.1	0.3	0.0887
O=C(NCc1ccc(F)cc1)C1CCCN(c2nc3ccsc3c(=O)s2)C1 (centres undefined)	1.3	0.00399	2.0	7.7	0.8	0.0	·
C/C(=N\NC(=O)CC#N)c1cc2ccc(O)cc2oc1=O	8.6	-3.38*	1.8	1.1	-0.4	1.3	0.0556*
Cc1cccc2c3nc4ccccc4nc3n(CCCN3C(=O)c4ccccc4C3=O)c12	17.3	·	1.0	33.3	36.4	0.4	0.0651*
Cc1c(N=C2N=C(NC(=O)Nc3ccc(Cl)cc3)c3ccccc32)c(=O)n(-c2ccccc2)n1C	10.8	-3.86*	-0.1	1.2	0.0	0.1	0.0598*
CCOc1ccccc1N(C(=O)c1snc(C(N)=O)c1N)C(C(=O)NCCC(C)C)c1ccco1 (centres undefined)	·	-4.48*	-2.6	9.9	4.5	-0.7	0.0743
S=C1NC2(CCCC2)N=C1c1ccccc1	7.7	-1.82	0.5	2.5	0.2	0.8	·
O=C(CSc1ncnc2ccccc12)NCC(=O)c1ccccc1	-4.7	·	1.8	0.3	0.2	0.7	·
O=C(Cc1nc2ccccc2[nH]1)c1cccc([N+](=O)[O-])c1	21.9	·	0.4	·	·	0.7	?
CSc1ccc(-c2nc(CN3CCCCC3c3cccnc3)c(C)o2)cc1 (centres undefined)	5.2	·	0.6	3.2	5.4	-0.4	·
C=CCO/N=C(/CCC)C1=C(N)CC(C)(C)CC1=O	4.9	-0.053	0.2	0.7	0.0	0.3	·
CC(=O)C(Cl)C(=O)Nc1ccccc1 (centres undefined)	8.4	-5.38*	1.8	0.4	0.2	1.6	0.046*
O=C(/C=C/c1ccc([N+](=O)[O-])cc1)N(c1ccccn1)C1CCCCC1	14.2	5.66*	0.7	0.8	0.4	1.3	0.0755
Cc1cccc(Nc2ncccc2C(=O)O)c1C	·	·	-0.9	1.6	0.1	-0.8	0.0789
O=C(Nc1nc2ccccc2[nH]1)c1cccc([N+](=O)[O-])c1	7.1	0.813	0.8	18.3	0.4	0.1	·
CCC(C)(C)c1ccc(OCCCC[n+]2cccc(C)c2C)c(C(C)(C)CC)c1	17.8	·	-0.1	·	·	-0.3	0.0369*
Cc1ccc(-c2onc3ccc(C4OCCO4)cc23)cc1	3.4	-0.16	-0.3	21.0	-2.2	-0.5	·
CCOc1ccc(C(CC(=O)O)n2cnnn2)cc1 (centres undefined)	-3.6	0.631	-0.3	-0.6	-0.2	-0.4	·
SMILES	Calb biofilm kill	ROMK primary	zfTRPN1 agonist	ABCG2 inh	ABCB1 block	TRPML3 agonist	ROMK hit retest
O=[N+]([O-])c1cc(S(=O)(=O)N2CCCCCC2)ccc1Cl	11.9	-3.87*	-2.7	28.0	1.4	22.3*	0.0644*
CC1=NN(c2nc(-c3ccc(C)cc3)cs2)C(=O)C1N=Nc1ccc(C(N)=O)cc1 (centres undefined)	4.2	0.1	0.3	-1.1	-0.7	0.5	0.0768
COc1cc(/C=C2\NC(=S)N(C)C2=O)ccc1O	1.5	-1.17	2.6	4.6	0.1	2.0	·
CN(C)C(=S)c1ccccc1	19.1	·	1.0	·	·	0.6	0.0741
COC(=O)c1sc(-c2ccc(C(C)(C)C)cc2)cc1NC(=O)COCC(=O)O	16.4	-11.2*	1.6	·	·	0.5	0.0846
Cc1cccc(-n2c(C)cc(C=C3C(=O)c4ccccc4C3=O)c2C)c1	·	·	1.1	0.1	0.4	0.7	0.0364*
N#CC1=C(N)NC(SCC(=O)c2ccc(Cl)cc2)=C(C#N)C12CCCC2	·	-2.34*	3.0	-0.5	-0.1	0.8	0.0662*
COc1cccc(CNC(=O)CCC2CCCN(Cc3cc4ccccc4o3)C2)c1 (centres undefined)	3.1	-1.46	-0.1	2.9	2.3	1.2	·
CN(CC(=O)Nc1cccc(F)c1)C(=O)CCCc1cccs1	13.0	·	-0.4	3.1	0.8	1.0	·
Cc1ccc(C(C(=O)NC2CCCCC2)N(C(=O)Cc2c[nH]c3ccccc23)c2ccccc2C)o1 (centres undefined)	15.1	0.512	-0.7	3.8	0.9	0.7	·

Assay outcomes (PubChem)
